Measurements: ChEMBL document CHEMBL4354820, “Optimizing Targeted Inhibitors of P-Glycoprotein Using Computational and Structure-Guided Approaches” (J Med Chem, 2019)

Assays:
[1] = target: T1, ATP-dependent translocase ABCB1 (Homo sapiens, UniProt P08183); assay: Inhibition of P-gp overexpressed in human DU145-TxR cells assessed as increase in cellular accumulation of calcein AM at 2 uM pretreated followed by calcein AM addition by fluorescence imaging analysis; type: cell-based
Method in brief: (§1)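 Confluent DU145TXR monolayers in phenol red-free RPMI 1640 given 2 μM inhibitor (DMSO vehicle) and 1 μg mL−1 calcein AM, either added together or after a 6 h inhibitor-only preincubation at 37 °C. Calcein fluorescence (ex 485 / em 535 nm) read over 60 min at 20 min intervals. Six replicates, at least two independent experiments.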

[2] = target: T1, ATP-dependent translocase ABCB1; assay: Reversal of P-gp mediated multidrug resistance in human DU145-TxR cells overexpressing P-gp assessed as potentiation of paclitaxel-induced cytotoxicity by measuring fold reduction paclitaxel IC50 at 7 uM after 48 hrs by MTT assay relative to paclitaxel alone; type: cell-based
Method in brief: (§2)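 DU145TXR cells seeded at 3000 per well, 24 h later treated 48 h with paclitaxel alone or with 3, 5, 7 or 10 μM inhibitor in complete medium (DMSO vehicle). MTT 4 h, formazan dissolved in DMSO, A570 read, background subtracted, viability relative to DMSO. IC50 by four-parameter nonlinear fit; eight replicates, at least two experiments. Fold values compare paclitaxel alone or with parent inhibitor.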

[3] = target: T1, ATP-dependent translocase ABCB1; assay: Reversal of P-gp mediated multidrug resistance in human DU145-TxR cells overexpressing P-gp assessed as potentiation of paclitaxel-induced cytotoxicity by measuring fold reduction paclitaxel IC50 at 5 uM after 48 hrs by MTT assay relative to paclitaxel alone; type: cell-based; method in brief: as §2
[4] = target: T1, ATP-dependent translocase ABCB1; assay: Reversal of P-gp mediated multidrug resistance in human DU145-TxR cells overexpressing P-gp assessed as potentiation of paclitaxel-induced cytotoxicity by measuring fold reduction paclitaxel IC50 at 3 uM after 48 hrs by MTT assay relative to paclitaxel alone; type: cell-based; method in brief: as §2
[5] = target: T1, ATP-dependent translocase ABCB1; assay: Reversal of P-gp mediated multidrug resistance in human DU145-TxR cells overexpressing P-gp assessed as potentiation of paclitaxel-induced cytotoxicity by measuring fold reduction paclitaxel IC50 at 3 uM after 48 hrs by MTT assay relative to parent compound; type: cell-based; method in brief: as §2
[6] = target: T1, ATP-dependent translocase ABCB1; assay: Reversal of P-gp mediated multidrug resistance in human DU145-TxR cells overexpressing P-gp assessed as potentiation of paclitaxel-induced cytotoxicity by measuring fold reduction paclitaxel IC50 at 10 uM after 48 hrs by MTT assay relative to paclitaxel alone; type: cell-based; method in brief: as §2
[7] = target: T1, ATP-dependent translocase ABCB1; assay: Reversal of P-gp mediated multidrug resistance in human DU145-TxR cells overexpressing P-gp assessed as potentiation of paclitaxel-induced cytotoxicity by measuring fold reduction paclitaxel IC50 at 5 uM after 48 hrs by MTT assay relative to parent compound; type: cell-based; method in brief: as §2
[8] = target: T1, ATP-dependent translocase ABCB1; assay: Reversal of P-gp mediated multidrug resistance in human DU145-TxR cells overexpressing P-gp assessed as potentiation of paclitaxel-induced cytotoxicity by measuring fold reduction paclitaxel IC50 at 7 uM after 48 hrs by MTT assay relative to parent compound; type: cell-based; method in brief: as §2
[9] = target: T1, ATP-dependent translocase ABCB1; assay: Reversal of P-gp mediated multidrug resistance in human DU145-TxR cells overexpressing P-gp assessed as potentiation of paclitaxel-induced cytotoxicity by measuring fold reduction paclitaxel IC50 at 10 uM after 48 hrs by MTT assay relative to parent compound; type: cell-based; method in brief: as §2
[10] = target: T1, ATP-dependent translocase ABCB1; assay: Inhibition of P-gp overexpressed in human DU145-TxR cells assessed as increase in cellular accumulation of calcein AM at 2 uM preincubated for 6 hrs followed by calcein AM addition by fluorescence imaging analysis; type: cell-based; method in brief: as §1
[11] = target: T2, P-glycoprotein (ABCB1, mouse MDR3) ATPase (Mus musculus, UniProt P21447); assay: Stimulation of verampil-mediated ATPase hydrolysis in recombinant mouse MDR3 expressed in Pichia pastoris measured after 30 mins in presence of NADH by coupled enzyme assay (reference value: 100 +/- 8 %); set-up: scale not given: the % may be the effect or the level left; settings: recombinant mouse MDR3 (P-gp) expressed in Pichia pastoris, read-out: Activity
T2 sequence (P21447 whole entry): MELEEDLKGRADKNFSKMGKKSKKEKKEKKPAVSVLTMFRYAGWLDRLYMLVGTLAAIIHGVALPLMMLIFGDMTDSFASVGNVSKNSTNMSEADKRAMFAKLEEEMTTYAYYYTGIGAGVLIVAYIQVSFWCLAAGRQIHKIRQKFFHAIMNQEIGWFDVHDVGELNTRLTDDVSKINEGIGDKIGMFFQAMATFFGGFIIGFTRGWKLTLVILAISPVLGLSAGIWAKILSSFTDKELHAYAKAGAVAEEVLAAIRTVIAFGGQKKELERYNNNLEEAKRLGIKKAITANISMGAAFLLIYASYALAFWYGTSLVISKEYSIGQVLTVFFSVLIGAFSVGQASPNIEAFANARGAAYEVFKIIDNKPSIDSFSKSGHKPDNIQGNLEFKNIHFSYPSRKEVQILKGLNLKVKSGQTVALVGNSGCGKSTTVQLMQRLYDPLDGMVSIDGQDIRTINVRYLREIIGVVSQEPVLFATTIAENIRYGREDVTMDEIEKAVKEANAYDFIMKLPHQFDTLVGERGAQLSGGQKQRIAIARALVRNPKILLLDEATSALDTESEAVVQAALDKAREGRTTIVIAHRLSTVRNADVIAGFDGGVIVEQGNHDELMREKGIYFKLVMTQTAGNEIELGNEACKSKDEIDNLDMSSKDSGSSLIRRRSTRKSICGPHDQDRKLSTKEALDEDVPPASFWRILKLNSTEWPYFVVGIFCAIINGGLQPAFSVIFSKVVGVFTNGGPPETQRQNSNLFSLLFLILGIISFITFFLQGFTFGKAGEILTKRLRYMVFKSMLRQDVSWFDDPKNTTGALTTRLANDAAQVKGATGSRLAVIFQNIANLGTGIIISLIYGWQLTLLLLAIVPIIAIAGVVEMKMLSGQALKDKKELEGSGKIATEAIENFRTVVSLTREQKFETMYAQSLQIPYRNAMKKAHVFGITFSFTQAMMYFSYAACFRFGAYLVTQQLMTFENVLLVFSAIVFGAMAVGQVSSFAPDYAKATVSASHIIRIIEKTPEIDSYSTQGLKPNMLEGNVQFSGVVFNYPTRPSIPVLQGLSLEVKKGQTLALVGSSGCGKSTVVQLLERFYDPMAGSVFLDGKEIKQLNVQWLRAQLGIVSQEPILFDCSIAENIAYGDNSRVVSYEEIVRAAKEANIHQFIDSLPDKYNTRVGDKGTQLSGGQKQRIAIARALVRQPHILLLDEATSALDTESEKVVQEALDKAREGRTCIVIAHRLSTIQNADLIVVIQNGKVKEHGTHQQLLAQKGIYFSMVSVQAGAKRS

[12] = target: T2, P-glycoprotein (ABCB1, mouse MDR3) ATPase; assay: Stimulation of basal ATPase hydrolysis in recombinant mouse MDR3 expressed in Pichia pastoris measured after 30 mins in presence of NADH by coupled enzyme assay (reference value: 100 +/- 7 %); set-up: scale not given: the % may be the effect or the level left; settings: recombinant mouse MDR3 (P-gp) expressed in Pichia pastoris, read-out: Activity
[13] = target: T1, ATP-dependent translocase ABCB1; assay: Inhibition of P-gp overexpressed in human DU145-TxR cells assessed as increase in intracellular compound accumulation after 2.5 hrs in presence of tariquidar by LC-MS/MS analysis; type: cell-based
Method in brief: (§3)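 P-gp-overexpressing DU145TXR cells exposed to test compounds with or without tariquidar. Intracellular compound measured by LC–MS/MS, with daunorubicin as a transported-substrate control. Ratio is accumulation with tariquidar divided by accumulation without.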

[14] = target: T1, ATP-dependent translocase ABCB1; assay: Inhibition of P-gp overexpressed in human DU145-TxR cells assessed as decrease in intracellular compound accumulation after 2.5 hrs in absence of tariquidar by LC-MS/MS analysis; type: cell-based; method in brief: as §3
[15] = target: T1, ATP-dependent translocase ABCB1; assay: Ratio of inhibition of P-gp overexpressed in human DU145-TxR cells assessed as increase in intracellular compound accumulation after 2.5 hrs in presence of tariquidar by LC-MS/MS analysis to Inhibition of P-gp overexpressed in human DU145-TxR cells assessed as decrease in intracellular compound accumulation after 2.5 hrs in absence of tariquidar by LC-MS/MS analysis; type: cell-based; method in brief: as §3
[16] = target: T3, P-glycoprotein (ABCB1, MDR1) ATPase (Homo sapiens, UniProt P08183); assay: Inhibition of verampil-stimulated ATPase hydrolysis in recombinant human MDR1 expressed in Pichia pastoris measured after 30 mins in presence of NADH by coupled enzyme assay (reference value: 100 +/- 6 %); set-up: scale not given: the % may be the effect or the level left; settings: recombinant human MDR1 (P-gp) expressed in Pichia pastoris
T3 sequence (P08183 whole entry): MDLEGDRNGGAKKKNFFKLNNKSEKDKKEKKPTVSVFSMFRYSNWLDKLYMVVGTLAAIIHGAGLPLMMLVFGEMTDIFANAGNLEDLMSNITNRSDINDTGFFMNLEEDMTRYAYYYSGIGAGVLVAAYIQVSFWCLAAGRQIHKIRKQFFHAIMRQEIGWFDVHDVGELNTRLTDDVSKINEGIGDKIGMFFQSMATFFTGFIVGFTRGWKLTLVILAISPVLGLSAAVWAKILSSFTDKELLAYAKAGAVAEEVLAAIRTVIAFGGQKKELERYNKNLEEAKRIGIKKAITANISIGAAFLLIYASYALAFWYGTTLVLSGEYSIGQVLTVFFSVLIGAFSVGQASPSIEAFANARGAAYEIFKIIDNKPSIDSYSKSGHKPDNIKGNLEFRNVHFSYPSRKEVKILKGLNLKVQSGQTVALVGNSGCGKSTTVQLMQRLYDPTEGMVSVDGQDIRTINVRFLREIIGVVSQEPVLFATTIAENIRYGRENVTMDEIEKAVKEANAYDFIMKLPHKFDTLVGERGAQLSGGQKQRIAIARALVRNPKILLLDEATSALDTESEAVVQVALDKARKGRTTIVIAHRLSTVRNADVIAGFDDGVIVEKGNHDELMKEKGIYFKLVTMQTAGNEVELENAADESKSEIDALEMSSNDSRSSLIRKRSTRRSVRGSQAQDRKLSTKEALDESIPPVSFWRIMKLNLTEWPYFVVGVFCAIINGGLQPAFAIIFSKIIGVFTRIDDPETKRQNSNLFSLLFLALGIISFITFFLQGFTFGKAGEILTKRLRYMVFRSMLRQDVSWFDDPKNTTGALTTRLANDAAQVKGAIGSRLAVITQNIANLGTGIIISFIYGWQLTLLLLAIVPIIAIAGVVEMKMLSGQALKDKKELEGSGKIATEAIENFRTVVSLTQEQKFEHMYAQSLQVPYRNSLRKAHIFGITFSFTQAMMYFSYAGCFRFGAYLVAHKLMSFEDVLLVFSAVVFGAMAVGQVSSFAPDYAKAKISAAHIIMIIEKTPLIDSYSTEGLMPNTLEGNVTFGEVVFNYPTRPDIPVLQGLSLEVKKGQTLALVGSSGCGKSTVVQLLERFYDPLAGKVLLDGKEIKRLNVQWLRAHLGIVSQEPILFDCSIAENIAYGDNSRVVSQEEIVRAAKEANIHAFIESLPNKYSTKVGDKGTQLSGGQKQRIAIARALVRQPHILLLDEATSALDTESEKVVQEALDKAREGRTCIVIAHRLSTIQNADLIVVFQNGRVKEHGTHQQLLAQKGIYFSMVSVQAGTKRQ

[17] = target: T3, P-glycoprotein (ABCB1, MDR1) ATPase; assay: Basal ATPase hydrolysis in recombinant human MDR1 expressed in Pichia pastoris measured after 30 mins in presence of NADH by coupled enzyme assay (reference value: 100 +/- 5 %); set-up: scale not given: the % may be the effect or the level left; settings: recombinant human MDR1 (P-gp) expressed in Pichia pastoris
[18] = target: P-glycoprotein 1 Abcb1a (Mus musculus); assay: Inhibition of spin-labelled adenine nucleotide interaction with mouse MDR3 P-gp expressed in Escherichia coli BL21 (DE3) assessed as apparent dissociation constant by ESR analysis (reference value: 36.5 +/- 3.6 uM)
[19] = system: P-glycoprotein 1 Abcb1a (Mus musculus); assay: Inhibition of 2',3'-(2,2,5,5,-tetramethyl-3-pyrroline-l-oxyl-3-carboxylic acid ester)ATP interaction with mouse MDR3 P-gp expressed in Escherichia coli BL21 (DE3) assessed as reduction in ATP binding from 2 to 1 of nucleotide to mol of protein by ESR analysis (reference value: 1.8 +/- 0.1)
[20] = target: T2, P-glycoprotein (ABCB1, mouse MDR3) ATPase; assay: Inhibition of verampil-stimulated ATPase hydrolysis in recombinant mouse MDR3 expressed in Pichia pastoris measured after 30 mins in presence of NADH by coupled enzyme assay (reference value: 100 +/- 8 %); set-up: scale not given: the % may be the effect or the level left; settings: recombinant mouse MDR3 (P-gp) expressed in Pichia pastoris
[21] = target: T2, P-glycoprotein (ABCB1, mouse MDR3) ATPase; assay: Basal ATPase hydrolysis in recombinant mouse MDR3 expressed in Pichia pastoris measured after 30 mins in presence of NADH by coupled enzyme assay (reference value: 100 +/- 7 %); set-up: scale not given: the % may be the effect or the level left; settings: recombinant mouse MDR3 (P-gp) expressed in Pichia pastoris

T1 sequence (P08183 whole entry): as above

SMILES	inhibition (INH) [1]	fold change (FC) [2]	fold change (FC) [3]	fold change (FC) [4]	fold change (FC) [5]	fold change (FC) [6]	fold change (FC) [7]	fold change (FC) [8]	fold change (FC) [9]	inhibition (INH) [10]	Activity at 0.5 h [11] [%]	inhibition (INH) [13]	inhibition (INH) [14]	Ratio [15]	Activity at 0.5 h [16] [%]	Activity at 0.5 h [17] [%]	Kd [18] [µM]	Activity [19]	Activity at 0.5 h [21] [%]	further results
Cc1cc(C)c(-c2cc(NC(=O)CSCC(=O)NC(c3ccccc3)c3ccccc3)n(-c3ccccc3)n2)cc1C	Not Active	133	38	13	3.9	193	3.5	3.7	1.9	Active	116	Not Active	Not Active	1.2	54	76	21.6	1.6	–	Activity at 0.5 h [12]: 148%
Cc1cc(C)c(-c2cc(NC(=O)CSCC(=O)NC34CC5CC(CC(C5)C3)C4)n(-c3ccccc3)n2)cc1C	Not Active	101	19	9.2	2.7	163	1.8	2.8	1.6	Active	–	Not Active	Not Active	1	63	74	22.9	1.3	78	Activity at 0.5 h [20]: 41%
Cc1cc(C)c(-c2cc(NC(=O)CSCC(=O)Nc3ccc4ccccc4c3)n(-c3ccccc3)n2)cc1C	Active	303	46	14	4.1	1060	4.2	8.4	11	Active	141	–	–	0.9	40	70	22.2	1.6	70	–
